# Test results as given in ChEMBL document CHEMBL2086252, “Syntheses and evaluation of anticonvulsant activity of novel branched alkyl carbamates” (J Med Chem, 2012).
# Activity calls are given as the source filed them. No cut-off for these calls is given here.
# Tests used:
# Mus musculus [1] = assay: Anticonvulsant activity in albino CF1 mouse assessed as protection against subcutaneous metrazol-induced seizures at 30 mg/kg, ip after 0.5 hrs; assay type: functional, organism-based; design: dose 30 mg/kg
# Summary of the method: (§1)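 Mice dosed ip at 30, 100 or 300 mg/kg, then tested 0.5 h and 4 h after administration in the MES or scMet test. Protection was recorded as animals protected over animals tested. Neurotoxicity was recorded as motor impairment or sedation, as animals affected over animals tested.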
# Mus musculus [2] = assay: Anticonvulsant activity in albino CF1 mouse assessed as protection against subcutaneous metrazol-induced seizures at 100 mg/kg, ip after 0.5 hrs; assay type: functional, organism-based; design: dose 100 mg/kg; summary of the method: as §1
# Mus musculus [3] = assay: Anticonvulsant activity in albino CF1 mouse assessed as protection against subcutaneous metrazol-induced seizures at 300 mg/kg, ip after 0.5 hrs; assay type: functional, organism-based; design: dose 300 mg/kg; summary of the method: as §1
# Mus musculus [4] = assay: Anticonvulsant activity in albino CF1 mouse assessed as protection against subcutaneous metrazol-induced seizures at 30 mg/kg, ip after 4 hrs; assay type: functional, organism-based; design: dose 30 mg/kg; summary of the method: as §1
# Mus musculus [5] = assay: Anticonvulsant activity in albino CF1 mouse assessed as protection against subcutaneous metrazol-induced seizures at 100 mg/kg, ip after 4 hrs; assay type: functional, organism-based; design: dose 100 mg/kg; summary of the method: as §1
# Mus musculus [6] = assay: Anticonvulsant activity in albino CF1 mouse assessed as protection against subcutaneous metrazol-induced seizures at 300 mg/kg, ip after 4 hrs; assay type: functional, organism-based; design: dose 300 mg/kg; summary of the method: as §1
# Mus musculus [7] = assay: Anticonvulsant activity in albino CF1 mouse assessed as protection against maximal electroshock-induced seizures at 30 mg/kg, ip after 0.5 hrs; assay type: functional, organism-based; design: dose 30 mg/kg; summary of the method: as §1
# Mus musculus [8] = assay: Anticonvulsant activity in albino CF1 mouse assessed as protection against maximal electroshock-induced seizures at 100 mg/kg, ip after 0.5 hrs; assay type: functional, organism-based; design: dose 100 mg/kg; summary of the method: as §1
# Mus musculus [9] = assay: Anticonvulsant activity in albino CF1 mouse assessed as protection against maximal electroshock-induced seizures at 300 mg/kg, ip after 0.5 hrs; assay type: functional, organism-based; design: dose 300 mg/kg; summary of the method: as §1
# Mus musculus [10] = assay: Anticonvulsant activity in albino CF1 mouse assessed as protection against maximal electroshock-induced seizures at 30 mg/kg, ip after 4 hrs; assay type: functional, organism-based; design: dose 30 mg/kg; summary of the method: as §1
# Mus musculus [11] = assay: Anticonvulsant activity in albino CF1 mouse assessed as protection against maximal electroshock-induced seizures at 100 mg/kg, ip after 4 hrs; assay type: functional, organism-based; design: dose 100 mg/kg; summary of the method: as §1
# Mus musculus [12] = assay: Anticonvulsant activity in albino CF1 mouse assessed as protection against maximal electroshock-induced seizures at 300 mg/kg, ip after 4 hrs; assay type: functional, organism-based; design: dose 300 mg/kg; summary of the method: as §1
# Mus musculus [13] = assay: Neurotoxicity in albino CF1 mouse assessed as minimal motor impairment at 30 mg/kg, ip after 0.5 hrs by rotarod test; assay type: toxicity, organism-based; design: dose 30 mg/kg, route intraperitoneal; settings: in vivo; summary of the method: as §1
# Mus musculus [14] = assay: Neurotoxicity in albino CF1 mouse assessed as minimal motor impairment at 100 mg/kg, ip after 0.5 hrs by rotarod test; assay type: toxicity, organism-based; design: dose 100 mg/kg, route intraperitoneal; settings: in vivo; summary of the method: as §1
# Mus musculus [15] = assay: Neurotoxicity in albino CF1 mouse assessed as minimal motor impairment at 300 mg/kg, ip after 0.5 hrs by rotarod test; assay type: toxicity, organism-based; design: dose 300 mg/kg, route intraperitoneal; settings: in vivo; summary of the method: as §1
# Mus musculus [16] = assay: Neurotoxicity in albino CF1 mouse assessed as minimal motor impairment at 30 mg/kg, ip after 4 hrs by rotarod test; assay type: toxicity, organism-based; design: dose 30 mg/kg, route intraperitoneal; settings: in vivo; summary of the method: as §1
# Mus musculus [17] = assay: Neurotoxicity in albino CF1 mouse assessed as minimal motor impairment at 100 mg/kg, ip after 4 hrs by rotarod test; assay type: toxicity, organism-based; design: dose 100 mg/kg, route intraperitoneal; settings: in vivo; summary of the method: as §1
# Mus musculus [18] = assay: Neurotoxicity in albino CF1 mouse assessed as minimal motor impairment at 300 mg/kg, ip after 4 hrs by rotarod test; assay type: toxicity, organism-based; design: dose 300 mg/kg, route intraperitoneal; settings: in vivo; summary of the method: as §1
# Rattus norvegicus [19] = assay: Anticonvulsant activity in Sprague-Dawley albino rat assessed as protection against maximal electroshock-induced seizures at 30 mg/kg, po after 15 mins; assay type: functional, organism-based; design: dose 30 mg/kg
# Summary of the method: (§2)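 Rats dosed orally. Anti-MES protection was scored as animals protected over animals tested at each time after dosing. Neurotoxicity was scored as motor impairment or sedation, as animals affected over animals tested.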
# Rattus norvegicus [20] = assay: Anticonvulsant activity in Sprague-Dawley albino rat assessed as protection against maximal electroshock-induced seizures at 30 mg/kg, po after 2 hrs; assay type: functional, organism-based; design: dose 30 mg/kg; summary of the method: as §2
# Rattus norvegicus [21] = assay: Anticonvulsant activity in Sprague-Dawley albino rat assessed as protection against maximal electroshock-induced seizures at 30 mg/kg, po after 4 hrs; assay type: functional, organism-based; design: dose 30 mg/kg; summary of the method: as §2
# Rattus norvegicus [22] = assay: Neurotoxicity in Sprague-Dawley albino rat assessed as minimal motor impairment at 30 mg/kg, po by rotarod test; assay type: toxicity, organism-based; design: dose 30 mg/kg, route oral; settings: in vivo; summary of the method: as §2
# Rattus norvegicus [23] = assay: Anticonvulsant activity in Sprague-Dawley albino rat assessed as protection against pilocarpine-induced status epilepticus at 65 mg/kg, ip; assay type: functional, organism-based; design: dose 65 mg/kg
# Summary of the method: (§3)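 Pilocarpine status epilepticus model in rats. Number and severity of convulsive seizures were observed behaviourally.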
# Rattus norvegicus [24] = assay: Neurotoxicity in pilocarpine-induced status epilepticus Sprague-Dawley albino rat model assessed as minimal motor impairment at 100 mg/kg, ip after 0.25 hr by rotarod test; assay type: toxicity, organism-based; design: dose 100 mg/kg, route intraperitoneal; settings: in vivo
# Rattus norvegicus [25] = assay: Neurotoxicity in pilocarpine-induced status epilepticus Sprague-Dawley albino rat model assessed as minimal motor impairment at 300 mg/kg, ip after 0.25 hr by rotarod test; assay type: toxicity, organism-based; design: dose 300 mg/kg, route intraperitoneal; settings: in vivo
# Summary of the method: (§4)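 Rat pilocarpine status epilepticus model: test carbamate given at 0 or 30 min after the first observed Racine stage 3 motor seizure, which marks SE onset. Neurotoxicity was scored within the same model.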
# Rattus norvegicus [26] = assay: Neurotoxicity in pilocarpine-induced status epilepticus Sprague-Dawley albino rat model assessed as minimal motor impairment at 30 mg/kg, ip after 0.25 hr by rotarod test; assay type: toxicity, organism-based; design: dose 30 mg/kg, route intraperitoneal; settings: in vivo; summary of the method: as §4
# Rattus norvegicus [27] = assay: Neurotoxicity in pilocarpine-induced status epilepticus Sprague-Dawley albino rat model assessed as minimal motor impairment at 100 mg/kg, ip after 0.5 hrs by rotarod test; assay type: toxicity, organism-based; design: dose 100 mg/kg, route intraperitoneal; settings: in vivo
# Rattus norvegicus [28] = assay: Neurotoxicity in pilocarpine-induced status epilepticus Sprague-Dawley albino rat model assessed as minimal motor impairment at 300 mg/kg, ip after 0.5 hrs by rotarod test; assay type: toxicity, organism-based; design: dose 300 mg/kg, route intraperitoneal; settings: in vivo; summary of the method: as §4
# Rattus norvegicus [29] = assay: Neurotoxicity in pilocarpine-induced status epilepticus Sprague-Dawley albino rat model assessed as minimal motor impairment at 30 mg/kg, ip after 0.5 hrs by rotarod test; assay type: toxicity, organism-based; design: dose 30 mg/kg, route intraperitoneal; settings: in vivo; summary of the method: as §4
# Rattus norvegicus [30] = assay: Neurotoxicity in pilocarpine-induced status epilepticus Sprague-Dawley albino rat model assessed as minimal motor impairment at 100 mg/kg, ip after 1 hr by rotarod test; assay type: toxicity, organism-based; design: dose 100 mg/kg, route intraperitoneal; settings: in vivo
# Rattus norvegicus [31] = assay: Neurotoxicity in pilocarpine-induced status epilepticus Sprague-Dawley albino rat model assessed as minimal motor impairment at 300 mg/kg, ip after 1 hr by rotarod test; assay type: toxicity, organism-based; design: dose 300 mg/kg, route intraperitoneal; settings: in vivo; summary of the method: as §4
# Rattus norvegicus [32] = assay: Neurotoxicity in pilocarpine-induced status epilepticus Sprague-Dawley albino rat model assessed as minimal motor impairment at 30 mg/kg, ip after 1 hr by rotarod test; assay type: toxicity, organism-based; design: dose 30 mg/kg, route intraperitoneal; settings: in vivo; summary of the method: as §4
# Rattus norvegicus [33] = assay: Neurotoxicity in pilocarpine-induced status epilepticus Sprague-Dawley albino rat model assessed as minimal motor impairment at 100 mg/kg, ip after 2 hrs by rotarod test; assay type: toxicity, organism-based; design: dose 100 mg/kg, route intraperitoneal; settings: in vivo
# Rattus norvegicus [34] = assay: Neurotoxicity in pilocarpine-induced status epilepticus Sprague-Dawley albino rat model assessed as minimal motor impairment at 300 mg/kg, ip after 2 hrs by rotarod test; assay type: toxicity, organism-based; design: dose 300 mg/kg, route intraperitoneal; settings: in vivo; summary of the method: as §4
# Rattus norvegicus [35] = assay: Neurotoxicity in pilocarpine-induced status epilepticus Sprague-Dawley albino rat model assessed as minimal motor impairment at 30 mg/kg, ip after 2 hrs by rotarod test; assay type: toxicity, organism-based; design: dose 30 mg/kg, route intraperitoneal; settings: in vivo; summary of the method: as §4
# Rattus norvegicus [36] = assay: Neurotoxicity in pilocarpine-induced status epilepticus Sprague-Dawley albino rat model assessed as minimal motor impairment at 100 mg/kg, ip after 4 hrs by rotarod test; assay type: toxicity, organism-based; design: dose 100 mg/kg, route intraperitoneal; settings: in vivo
# Rattus norvegicus [37] = assay: Neurotoxicity in pilocarpine-induced status epilepticus Sprague-Dawley albino rat model assessed as minimal motor impairment at 300 mg/kg, ip after 4 hrs by rotarod test; assay type: toxicity, organism-based; design: dose 300 mg/kg, route intraperitoneal; settings: in vivo; summary of the method: as §4
# Rattus norvegicus [38] = assay: Neurotoxicity in pilocarpine-induced status epilepticus Sprague-Dawley albino rat model assessed as minimal motor impairment at 30 mg/kg, ip after 4 hrs by rotarod test; assay type: toxicity, organism-based; design: dose 30 mg/kg, route intraperitoneal; settings: in vivo; summary of the method: as §4
# Rattus norvegicus [39] = assay: Anticonvulsant activity in ip dosed Sprague-Dawley albino rat assessed as protection against pilocarpine-induced status epilepticus after 0.5 hrs; assay type: functional; summary of the method: as §3
# Rattus norvegicus [40] = assay: Neurotoxicity in pilocarpine-induced status epilepticus Sprague-Dawley albino rat model assessed as minimal motor impairment at 65 mg/kg, ip after 0.5 hrs by rotarod test; assay type: toxicity, organism-based; design: dose 65 mg/kg, route intraperitoneal; settings: in vivo; summary of the method: as §4
smiles,measurement,setting,value
CCCC(COC(N)=O)C(C)C (racemic),Activity,Mus musculus [1],inactive
same,Activity,Mus musculus [2],inactive
same,Activity,Mus musculus [3],Active
same,Activity,Mus musculus [4],inactive
same,Activity,Mus musculus [5],inactive
same,Activity,Mus musculus [6],inactive
same,Activity,Mus musculus [7],inactive
same,Activity,Mus musculus [8],Active
same,Activity,Mus musculus [9],Active
same,Activity,Mus musculus [10],inactive
same,Activity,Mus musculus [11],inactive
same,Activity,Mus musculus [12],inactive
same,Activity,Mus musculus [13],Non-toxic
same,Activity,Mus musculus [14],Non-toxic
same,Activity,Mus musculus [15],Toxic
same,Activity,Mus musculus [16],Non-toxic
same,Activity,Mus musculus [17],Non-toxic
same,Activity,Mus musculus [18],Non-toxic
same,Activity,Rattus norvegicus [19],inactive
same,Activity,Rattus norvegicus [20],inactive
same,Activity,Rattus norvegicus [21],inactive
same,Activity,Rattus norvegicus [22],Non-toxic
same,Activity,Rattus norvegicus [23],Active
same,Activity,Rattus norvegicus [24],Toxic
same,Activity,Rattus norvegicus [25],Toxic
same,Activity,Rattus norvegicus [26],Non-toxic
same,Activity,Rattus norvegicus [27],Toxic
same,Activity,Rattus norvegicus [28],Toxic
same,Activity,Rattus norvegicus [29],Non-toxic
same,Activity,Rattus norvegicus [30],Toxic
same,Activity,Rattus norvegicus [31],Toxic
same,Activity,Rattus norvegicus [32],Non-toxic
same,Activity,Rattus norvegicus [33],Non-toxic
same,Activity,Rattus norvegicus [34],Toxic
same,Activity,Rattus norvegicus [35],Non-toxic
same,Activity,Rattus norvegicus [36],Non-toxic
same,Activity,Rattus norvegicus [37],Toxic
same,Activity,Rattus norvegicus [38],Non-toxic
same,ED50,Rattus norvegicus [39],107 mg/kg
same,ED97,Rattus norvegicus [39],151 mg/kg
same,Activity,Rattus norvegicus [40],Non-toxic
CCC(C)C(COC(N)=O)C(C)C (racemic),Activity,Mus musculus [1],inactive
same,Activity,Mus musculus [2],Active
same,Activity,Mus musculus [3],Active
same,Activity,Mus musculus [4],inactive
same,Activity,Mus musculus [5],inactive
same,Activity,Mus musculus [6],inactive
same,Activity,Mus musculus [7],inactive
same,Activity,Mus musculus [8],Active
same,Activity,Mus musculus [9],Active
same,Activity,Mus musculus [10],inactive
same,Activity,Mus musculus [11],inactive
same,Activity,Mus musculus [12],inactive
same,Activity,Mus musculus [13],Non-toxic
same,Activity,Mus musculus [15],Toxic
same,Activity,Mus musculus [16],Non-toxic
same,Activity,Mus musculus [17],Non-toxic
same,Activity,Mus musculus [18],Non-toxic
same,Activity,Rattus norvegicus [23],Active
same,Activity,Rattus norvegicus [24],Toxic
same,Activity,Rattus norvegicus [26],Non-toxic
same,Activity,Rattus norvegicus [27],Toxic
same,Activity,Rattus norvegicus [29],Non-toxic
same,Activity,Rattus norvegicus [32],Non-toxic
same,Activity,Rattus norvegicus [33],Non-toxic
same,Activity,Rattus norvegicus [35],Non-toxic
same,Activity,Rattus norvegicus [36],Non-toxic
same,Activity,Rattus norvegicus [38],Non-toxic
same,ED50,Rattus norvegicus [39],114 mg/kg
same,ED97,Rattus norvegicus [39],199 mg/kg
same,Activity,Rattus norvegicus [40],Non-toxic
